From ChEMBL document CHEMBL4651341, “The discovery of a novel series of compounds with single-dose efficacy against juvenile and adult Schistosoma species” (PLoS Negl Trop Dis, 2021)
Values after ≈ are worked out from the molar mass of the structure shown.

Key:
Schistosoma mansoni [1] = experiment: Concentration required to kill 50% of 42 day old worms 5 days after drug treatment.; format: functional, organism-based; conditions: Puerto Rican, 120 h
Summary of the method: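 Adult S. mansoni were perfused from CD1 mice 6 weeks post-infection and washed. They were cultured 3 pairs per well in 1 mL DMEM with 2 mM glutamine, penicillin/streptomycin and 10% FCS […] at 37 °C, 5% CO2. Viability of individual worms was scored on day 5 (120 h).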

[2] = Concentration required to kill 50% MRC-5 cells as detected by Alamar blue staining; format: toxicity, cell-based, MRC5; conditions: homo sapiens, read-out: TC50 (the source's name)
Schistosoma mansoni [3] = experiment: Concentration required to kill 50% of 21 day old worms 5 days after drug treatment.; format: functional, organism-based; conditions: Puerto Rican, 120 h
Summary of the method: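 Juvenile S. mansoni (Puerto Rican strain) were perfused from CD1 mice 3 weeks post-infection and washed. They were cultured 6–8 per well in 200 µL DMEM with 2 mM glutamine, penicillin/streptomycin and 10% FCS at 37 °C, 5% CO2. Viability of individual worms was scored on day 5 after dosing (120 h).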

[4] = Solubility at 25 degC of compound (diluted from DMSO) in PBS at pH 7.4 determined after 24h (1h sonication, 22h shaking, 1h sonication) by LCMS/MS; format: physicochemical
[5] = Partition coefficient of compound between n-octanol and PBS (pH7.4); format: physicochemical; conditions: octanol/water, pH 7.4
Summary of the method: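 Shake-flask method using octanol and PBS pH 7.4, each pre-saturated with the other. Compound was shaken 2 h at 850 rpm, 25 °C, then the phases were separated by centrifugation and both layers diluted and analysed by LC-MS/MS. LogD = log(octanol AUC × relative dilution / buffer AUC).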

[6] = Concentration required to kill 50% HepG2 cells as detected by MTT staining; format: toxicity, cell-based; conditions: homo sapiens, read-out: TC50 (the source's name)
[7] = Mean observed clearance in Swiss albino male mice at 1 mg/kg per compound (administered iv in a mixture of 5 compounds to 3 mice) assessed by LCMS/MS.; format: ADME, organism-based; conditions: male, Swiss albino, mouse, in vivo, read-out: Clearance (converted)
Summary of the method: (§1)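 Male Swiss albino mice (~30 g), 3 per experiment, mostly dosed as mixtures of 5 compounds iv via the lateral tail vein. Vehicle: 10% DMSO/90% 50 mM Na2HPO4 with 0.5% Tween-80. Blood sampled at 5, 15, 30 min and 1, 2, 4, 8, 24 h. Plasma stored at −20 °C and quantified by LC-MS after acetonitrile precipitation.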

[8] = Mean volume of distribution at steady state in Swiss albino male mice at 1 mg/kg per compound (administered iv in a mixture of 5 compounds to 3 mice) assessed by LCMS/MS.; format: ADME, organism-based; conditions: mouse, in vivo, read-out: Volume
Summary of the method: (§2)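 Male Swiss albino mice (~30 g), 3 per experiment, mostly dosed as mixtures of 5 compounds iv via the lateral tail vein. Vehicle: 10% DMSO/90% 50 mM Na2HPO4 with 0.5% Tween-80. Plasma stored at −20 °C and quantified by LC-MS after acetonitrile precipitation.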

[9] = Mean plasma concentration at 24h in Swiss albino male mice at […] per compound (administered orally in a mixture of 5 compounds to 3 mice) assessed by LCMS/MS.; format: ADME, organism-based; conditions: mouse, po
[10] = Percentage of parent compound remaining after incubation for 30 minutes with cyropreserved mouse hepatocytes at a concentration of 1uM compound and […], determined by LCMS; format: ADME, tissue-based, Hepatocyte; conditions: cryopreserved mouse hepatocytes, read-out: Stability
Summary of the method: (§3)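 Compound was incubated at 1 µM final (2 µM working solution mixed 1:1 with hepatocyte suspension) in supplemented KHB pH 7.4. Conditions: 37 °C, 5% CO2, gentle mixing, duplicates. Reaction quenched with ice-cold acetonitrile containing standard; analysed by LC-MS/MS. % remaining = AUC at t / AUC at T0.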

[11] = Plasma protein binding determined at 10uM by LC-MS/MS.; format: ADME, cell-free; conditions: mouse
Summary of the method: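 Equilibrium dialysis of plasma spiked at 10 µM (0.1% DMSO) against PBS pH 7.4, 6 h at 37 °C, duplicates. Both chambers analysed by LC-MS/MS after acetonitrile precipitation. % free = buffer/plasma area ratio; recovery also calculated.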

[12] = Mean half-life in Swiss albino male mice at 1 mg/kg per compound (administered iv in a mixture of 5 compounds to 3 mice) assessed by LCMS/MS.; format: ADME, organism-based; conditions: mouse, in vivo; summary of the method: as §2
[13] = Mean AUC inf in Swiss albino male mice at 1 mg/kg per compound (administered iv in a mixture of 5 compounds to 3 mice) assessed by LCMS/MS.; format: ADME, organism-based; conditions: male, Swiss albino, mouse, in vivo; summary of the method: as §1
[14] = Mean plasma concentration at 4h in Swiss albino male mice at […] per compound (administered orally in a mixture of 5 compounds to 3 mice) assessed by LCMS/MS.; format: ADME, organism-based; conditions: mouse, po
[15] = Mean oral bioavailability in Swiss albino male mice at […] per compound (administered in a mixture of 5 compounds to 3 mice) assessed by LCMS/MS.; note: dose 2.5 mg/kg; format: ADME, organism-based; conditions: male, Swiss albino, mouse, in vivo, read-out: Bioavailability
[16] = Mean time to peak plasma concentration in Swiss albino male mice at […] per compound (administered orally in a mixture of 5 compounds to 3 mice) assessed by LCMS/MS.; format: ADME, organism-based; conditions: mouse, po
[17] = Percentage of parent compound remaining after incubation for 90 minutes with cyropreserved mouse hepatocytes at a concentration of 1uM compound and […], determined by LCMS; format: ADME, tissue-based, Hepatocyte; conditions: cryopreserved mouse hepatocytes, read-out: Stability; summary of the method: as §3

solubility kinetic at 24 h [4] [µM]	Compound	EC50 (Schistosoma mansoni [1]) [µM]	CC50 [2] [µM]	EC50 (Schistosoma mansoni [3]) [µM]	CC50 [6] [µM]	other results
	Oc1ccc(-c2cnc3ccc(-c4cccc(C(F)(F)F)c4)nn23)c(F)c1	> 25	> 50	> 25		
	CC(C)Oc1cccc(-c2ccc3nnc(-c4ccc(O)cc4)n3c2)c1		> 50	> 25		
	COc1ccc(-c2nnc3ccc(-c4cccc5c4OCC5)cn23)cc1OC		27.6	24.8		
	COc1ccc(-c2cnc3cnc(-c4cccc(Cl)c4)cn23)cc1	12.2	> 50	13.1		
	CC(C)c1cccc(-c2ccc3nnc(-c4cccc(NS(C)(=O)=O)c4)n3c2)c1		> 50	24.6		
0.672 (≈ 0.278 µg/mL)	CCc1nc2cnc(-c3cccc(C(F)(F)F)c3)cn2c1-c1ccc(OC)c(O)c1	< 0.133	> 50	0.0829	> 30	Lipophilicity [5]: 3.97 =
	CCOc1cccc(-c2cn3c(-c4ccc(OC)cc4)cnc3cn2)c1	12.1	37.7	11		
1.23 (≈ 0.427 µg/mL)	CC(C)c1cccc(-c2cn3c(-c4ccc(O)cc4F)cnc3cn2)c1	0.262	11.1	0.636	> 11.1	
	COc1ccc(-c2cnc3cnc(-c4cccc(OC)c4)cn23)cc1	6.75	> 49.9	12.6		
	COc1ccc(-c2nnc3ccc(-c4cccc(C(C)C)c4)cn23)cn1		45.8	24.2		
	COc1ccc(-c2nnc3ccc(-c4cccc(C(C)C)c4)cn23)cc1		40.8	24.2		Lipophilicity [5]: 4.71 =
	CC(C)Oc1cccc(-c2cn3c(-c4cnn(Cc5ccccc5)c4)cnc3cn2)c1	> 25	39.4	> 25		
29.8 (≈ 11.9 µg/mL)	COc1ccc(-c2c(C)nn3cnc(-c4cccc(C(F)(F)F)c4)cc23)cc1O			0.785		clearance [7]: 195 mL/min/kg; Vd [8]: 3.18 L/kg; concentration at 24 h [9]: 0.1 ng/mL; remaining at 0.5 h, 1 µM [10]: 45.1%; Binding [11]: 99.935%; half-life [12]: 14.4 min; AUC(0-inf) [13]: 43.2 ng·h/mL; Lipophilicity [5]: 3.73 =; concentration at 4 h [14]: 0.1 ng/mL
1.19 (≈ 0.409 µg/mL)	Cc1nc2cnc(-c3cccc(C(C)C)c3)cn2c1-c1ccc(O)cc1	< 0.43	> 50	< 0.421	> 11.5	
	COc1cc(-c2cnc3cnc(-c4cccc(C(C)C)c4)cn23)ccc1O	1.41	> 50	1.63	26	Lipophilicity [5]: 4.75 =
	COc1ccc(-c2cnc3cnc(-c4cccc(C(C)C)c4)cn23)cc1	1.85	9.04	2.43		Lipophilicity [5]: 5.36 =
1.42 (≈ 0.529 µg/mL)	Oc1ccc(-c2cnn3ccc(-c4cccc(C(F)(F)F)c4)cc23)c(F)c1			2.65		clearance [7]: 158 mL/min/kg; Vd [8]: 2.85 L/kg; concentration at 24 h [9]: 0.1 ng/mL; remaining at 0.5 h, 1 µM [10]: 50.9%; Binding [11]: 100%; bioavailability [15]: 0%; half-life [12]: 25 min; AUC(0-inf) [13]: 52.7 ng·h/mL; Lipophilicity [5]: 4.27 =; Tmax [16]: 15 min; concentration at 4 h [14]: 0.1 ng/mL
3.49 (≈ 1.35 µg/mL)	Cc1nc2cnc(-c3cccc(C(F)(F)F)c3)cn2c1-c1ccc(O)cc1F	0.29	18.7	< 0.614		remaining at 0.5 h, 1 µM [10]: 31.5%
	COc1ccc(-c2cnc3cnc(-c4cccc(OC(C)C)c4)cn23)cc1OC	5.56	28.7	9.51		
	CC(C)Oc1cccc(-c2cn3c(-c4ccc5[nH]ncc5c4)cnc3cn2)c1	7.19	22.2	7.5		
	CC(C)Oc1cccc(-c2cn3c(-c4ccnc(C(F)(F)F)c4)cnc3cn2)c1	> 25	> 49.2	> 25		
	CCc1cccc(-c2cn3c(-c4ccc(OC)c(OC)c4)cnc3cn2)c1	1.06	29.9	2.79		
	COc1ccc(-c2cnc3cnc(-c4cccc(OC(C)C)c4)cn23)c(OC)c1	12.7	> 48.9	12.5		
	COc1ccc(-c2cnc3ccc(-c4cccc(C(C)C)c4)nn23)cc1O	5.59	11.3	8.26	9.24	
0.0917 (≈ 0.0456 µg/mL)	Fc1ccc(-c2cn3c(-c4ccc5[nH]ncc5c4F)c(C(F)(F)F)nc3cn2)cc1CC(F)(F)F	0.0119		0.0104	5.3	clearance [7]: 25.5 mL/min/kg; Vd [8]: 3.28 L/kg; concentration at 24 h [9]: 0.971 ng/mL; bioavailability [15]: 52.5%; remaining at 1.5 h, 1 µM [17]: 55.8%; half-life [12]: 165 min; AUC(0-inf) [13]: 328 ng·h/mL; Tmax [16]: 30 min; concentration at 4 h [14]: 57.2 ng/mL
32.8 (≈ 15.2 µg/mL)	CC1(c2nc3cnc(-c4ccc(F)c(C(F)(F)F)c4)cn3c2-c2c(F)cc(O)cc2F)CC1	0.0563		0.0796	7.9	clearance [7]: 15.9 mL/min/kg; Vd [8]: 9.19 L/kg; concentration at 24 h [9]: 7.01 ng/mL; bioavailability [15]: 55.6%; remaining at 1.5 h, 1 µM [17]: 41.7%; half-life [12]: 509 min; AUC(0-inf) [13]: 528 ng·h/mL; Tmax [16]: 15 min; concentration at 4 h [14]: 76 ng/mL
	CC(C)c1cccc(-c2cn3c(-c4ccc(O)c(F)c4)cnc3cn2)c1	0.823	> 50	1.32	> 30	
1.26 (≈ 0.57 µg/mL)	CC(C)c1nc2cnc(-c3ccc(F)c(C(F)(F)F)c3)nc2n1-c1c(F)cc(O)cc1F	0.0714		0.128	4.8	clearance [7]: 23.3 mL/min/kg; Vd [8]: 7.39 L/kg; concentration at 24 h [9]: 5.17 ng/mL; bioavailability [15]: 45%; remaining at 1.5 h, 1 µM [17]: 12.5%; half-life [12]: 425 min; AUC(0-inf) [13]: 360 ng·h/mL; Tmax [16]: 15 min; concentration at 4 h [14]: 52.6 ng/mL
	COc1ccc(-c2cnc3cnc(-c4ccc(N5CCN(C)CC5)nc4)cn23)cc1	> 25	20.9	15		

Compound	solubility kinetic at 24 h [4] [µM]	EC50 (Schistosoma mansoni [1]) [µM]	CC50 [2] [µM]	EC50 (Schistosoma mansoni [3]) [µM]	CC50 [6] [µM]	other results
CC(C)c1nc2cnc(-c3ccc(F)c(C(F)(F)F)c3)cn2c1-c1c(F)cc(OP(=O)(O)O)cc1F	179 (≈ 95.1 µg/mL)	0.0272		0.025	6.5	clearance [7]: 153 mL/min/kg; Vd [8]: 3.62 L/kg; concentration at 24 h [9]: 0.1 ng/mL; bioavailability [15]: 21.4%; remaining at 1.5 h, 1 µM [17]: 0.9%; half-life [12]: 25 min; AUC(0-inf) [13]: 54.7 ng·h/mL; Tmax [16]: 15 min; concentration at 4 h [14]: 4.01 ng/mL
COc1ccc(-c2c(C(C)C)nc3cnc(-c4cccc(C(F)(F)F)c4)cn23)cc1OP(=O)(O)O	209 (≈ 106 µg/mL)			0.241	19.2	clearance [7]: 345 mL/min/kg; Vd [8]: 4.06 L/kg; concentration at 24 h [9]: 0.1 ng/mL; remaining at 0.5 h, 1 µM [10]: 51.1%; Binding [11]: 96.79%; half-life [12]: 22.6 min; AUC(0-inf) [13]: 25 ng·h/mL; Lipophilicity [5]: 0.09 =; concentration at 4 h [14]: 0.1 ng/mL
